The source made the active and inactive calls. The rule behind the calls is not given here.

Results on 14 molecules are retold here after ChEMBL document CHEMBL3763107, “Anti-inflammatory neolignans from the roots of Magnolia officinalis” (Bioorg Med Chem, 2016).

Common to all, as to type: functional, cell-based
Assay [1] has as its system Neutrophil. The experiment in a line: (§1) Antiinflammatory activity in human neutrophils assessed as inhibition of FMLP/CB-induced elastase release using MeO-Suc-Ala-Ala-Pro-Val-p-nitroanilide as substrate incubated for 5 mins by spectrophotometric analysis. The method, boiled down:
(§2)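 Neutrophils from healthy donor blood, isolated by dextran sedimentation, Ficoll gradient and hypotonic lysis, kept in Ca2+-free HBSS pH 7.4 at 4 °C. Cells at 6 × 10^5/mL with 100 µM substrate, 2 min at 37 °C, then drug or 0.1% DMSO vehicle for 5 min. Activated with 100 nM FMLP + 0.5 µg/mL CB. A405 followed continuously; % of drug-free activated control; IC50 from mean of n = 3.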

Assay [2] is described as follows: as §1. The conditions noted are these: Neutrophil. The method, boiled down:
as §2

For assay [3], the system named is Neutrophil. The experiment in a line: (§3) Antiinflammatory activity in human neutrophils assessed as inhibition of FMLP/CB-induced superoxide anion generation by measuring superoxide dismutase-inhibitable reduction of ferricytochrome c by spectrophotometric analysis. The method, boiled down: (§4)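 Dextran/Ficoll-purified human neutrophils (6 × 10^5 cells/mL) with ferricytochrome c and 1 mM Ca2+, 2 min at 37 °C. Primed with 1 µg/mL cytochalasin B, then 100 nM FMLP. A550 monitored continuously with stirring. Superoxide taken as the SOD (100 U/mL)-inhibitable reduction using ε 21.1/mM/10 mm. IC50 from mean of n = 3.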

The nature of assay [4]: as §3. The conditions noted are these: Neutrophil. The method, boiled down:
as §4

In assay [5] the test system is Neutrophil. Put plainly: Induction of FMLP/CB-mediated superoxide anion generation in human neutrophils by measuring superoxide dismutase-inhibitable reduction of ferricytochrome c by spectrophotometric analysis.
Assay [6] relates to Neutrophil. The experiment in a line: Induction of superoxide anion generation in human neutrophils by spectrophotometric analysis.
The test system of assay [7] is Neutrophil. Put plainly: Induction of ferricytochrome c reduction in human neutrophils by spectrophotometric analysis.

Regarding `C=CCc1ccc(O)c(-c2ccc(O)c(OC)c2)c1`, the inhibition result with Neutrophil [1] and in the assay with Neutrophil [3] was “Dose-dependent effect” each time. The figures for the IC50 in assay [2] and in assay [4] were 18.2 µM and 7.89 µM, respectively.
On to `C=CCc1ccc(O)c(-c2ccc(O[C@@H]3CCc4cc(CC=C)cc(-c5cc(CC=C)ccc5O)c4O3)cc2O)c1`, for which the inhibition entry with Neutrophil [1] and in the assay on Neutrophil [3] was “Dose-dependent effect” each time. In addition, the IC50 in assay [2] was determined as 3.81 µM; in assay [4] it was 19.3 µM.
Turning to `C=CCc1ccc(Oc2cc(CC=C)c3c(c2O)O[C@@]2(C)CC[C@@H](C(C)C)[C@@H]3C2)cc1`, the inhibition result with Neutrophil [1] and in the assay on Neutrophil [3] was “Dose-dependent effect” in each case. In addition, the results for the IC50 in assay [2] and in assay [4] were 3.67 µM and 3.54 µM, respectively.
For `C=CCc1ccc(O)c(-c2ccc(OC)c(CC=C)c2)c1` [METHYLHONOKIOL], the inhibition entry in the assay on Neutrophil [1] and in the assay with Neutrophil [3] was “Dose-dependent effect” throughout. Moreover, the results for the IC50 in assay [2] and in assay [4] were 8.18 µM and 14.3 µM, respectively.
For the molecule `C=CCc1ccc(O)c(-c2cc(CC=C)cc(OC)c2O)c1`, the inhibition result with Neutrophil [1] and in the assay with Neutrophil [3] was “Dose-dependent effect” each time. Besides, the IC50 was 3.39 µM in assay [2] and 5.48 µM in assay [4].
For `C=CCc1ccc(O)c(-c2cc(O[C@H]3CCc4cc(CC=C)cc(-c5cc(CC=C)ccc5O)c4O3)ccc2O)c1`, the outcome in the assay on Neutrophil [5] was Active. The inhibition result in the assay with Neutrophil [1] was “Dose-dependent effect”. The IC50 in assay [2] worked out at 2.25 µM.
With `C=CCc1ccc(O)c(-c2cc(CC=C)cc([C@H]3C[C@@](C)(O)CC[C@@H]3C(C)C)c2O)c1`, the inhibition entry in the assay on Neutrophil [1] and in the assay on Neutrophil [3] was “Dose-dependent effect” each time. The IC50 is 2.16 µM in assay [2] and 4.21 µM in assay [4].
Consider `CNC(=O)c1cc(Oc2ccc(NC(=O)Nc3ccc(Cl)c(C(F)(F)F)c3)cc2)ccn1` [SORAFENIB], for which the IC50 in assay [2] was determined as 2 µM; in assay [4], 3.2 µM.
Consider `C=CCc1ccc(O)c(-c2cc(CC=C)cc([C@@H]3[C@@H](C(C)C)CC[C@@](C)(O)[C@@H]3O)c2O)c1`, for which the inhibition entry in the assay on Neutrophil [1] and with Neutrophil [3] was “Dose-dependent effect” each time. The figures for the IC50 in assay [2] and in assay [4] were 10.7 µM and 15.1 µM, respectively.
With `C=CCc1ccc(O)c(-c2cc(CC=C)cc([C@@H]3C=C(C)CC[C@H]3C(C)C)c2O)c1`, the inhibition result with Neutrophil [1] and in the assay with Neutrophil [3] was “Dose-dependent effect” in each case. Further, the IC50 in assay [2] was 14.8 µM; in assay [4], 10.8 µM.
Turning to `C=CCc1ccc(O)c(-c2cc(CC=C)cc(C=O)c2O)c1`, the result with Neutrophil [6] was Active. The inhibition result in the assay with Neutrophil [1] was “Dose-dependent effect”. In assay [2], the IC50 was found to be 0.63 µM.
For the molecule `C=CCc1ccc(O)c(-c2cc(CC=C)cc([C@H]3C[C@](C)(O)CC[C@@H]3C(C)C)c2O)c1`, the inhibition result in the assay with Neutrophil [1] and in the assay with Neutrophil [3] was “Dose-dependent effect” throughout. Also, the IC50 came out at 3.56 µM in assay [2] and 8.16 µM in assay [4].
On to `C=CCc1ccc(Oc2cc(CC=C)cc(O)c2O)cc1` [OBOVATOR], for which the inhibition entry with Neutrophil [1] was “Dose-dependent effect”. Further, the IC50 in assay [2] is 3.3 µM. Also, the result in the assay with Neutrophil [7] was Active.
As to `C=CCc1ccc(O)c(-c2cc(CC=C)cc3c2O[C@@H]2[C@H]3[C@@H](C(C)C)CC[C@@]2(C)O)c1`, the inhibition entry with Neutrophil [1] and in the assay on Neutrophil [3] was “Dose-dependent effect” throughout. Moreover, the figures for the IC50 in assay [2] and in assay [4] were 2.59 µM and 4.17 µM, respectively.

By IC50 is commonly meant the concentration at which inhibition is half-maximal.
